According to ChEMBL document CHEMBL1137980, “Rationale, design, and synthesis of novel phenyl imidazoles as opioid receptor agonists for gastrointestinal disorders” (J Med Chem, 2004):
pEC50, pKi: −log10 of the molar value. Residues, ends and D or L forms follow the SMILES beside them.

Assays:
[1] = molecular target: Opioid receptors; mu & delta (Rattus norvegicus) (UniProt P33533+P33535); assay: Selectivity for mu 1 and delta 1 opioid receptors; assay type: protein assay
Mu-type opioid receptor [2] = molecular target: Mu-type opioid receptor (Cavia porcellus, UniProt P97266); assay: Inhibition of mu opioid receptor mediated GTPgammaS binding to CHO cell membranes; assay type: functional
Chain of Mu-type opioid receptor (Cavia porcellus, UniProt P97266) (P97266 whole entry): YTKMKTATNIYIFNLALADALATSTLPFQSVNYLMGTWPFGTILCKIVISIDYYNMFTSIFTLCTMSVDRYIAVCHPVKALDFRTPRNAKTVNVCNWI

[3] = molecular target: Delta-type opioid receptor (Rattus norvegicus, UniProt P33533); assay: Binding affinity for delta opioid receptor of rat brain
Chain of Delta-type opioid receptor (Rattus norvegicus, UniProt P33533) (P33533 whole entry): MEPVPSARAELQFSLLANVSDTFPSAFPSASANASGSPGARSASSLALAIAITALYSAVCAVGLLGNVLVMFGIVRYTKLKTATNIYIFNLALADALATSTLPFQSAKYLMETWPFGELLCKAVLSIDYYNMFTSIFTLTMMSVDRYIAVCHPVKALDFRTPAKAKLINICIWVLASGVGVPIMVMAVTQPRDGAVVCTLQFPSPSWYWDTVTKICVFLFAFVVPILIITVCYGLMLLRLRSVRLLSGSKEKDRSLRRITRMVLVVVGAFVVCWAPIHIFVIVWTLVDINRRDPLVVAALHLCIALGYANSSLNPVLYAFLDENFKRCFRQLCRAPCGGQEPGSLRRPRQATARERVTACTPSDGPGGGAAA
Procedure, shortened: (§1)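 Male Wistar rat forebrain membranes in 50 mM Tris HCl pH 7.4 with 5 mM MgCl2. Incubated 2.5 h at 25 °C with ~4 nM [3H]DPDPE (δ) or ~0.8 nM [3H]DAMGO (μ). Filtered, rinsed with 10 mM HEPES pH 7.4 and counted by liquid scintillation. Ki derived from a range of test concentrations; single-concentration data expressed as % inhibition of specific binding.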

Mu-type opioid receptor [4] = molecular target: Mu-type opioid receptor (Rattus norvegicus, UniProt P33535); assay: Binding affinity for Mu opioid receptor of rat brain; procedure, shortened: as §1
Chain of Mu-type opioid receptor (Rattus norvegicus, UniProt P33535) (P33535 whole entry): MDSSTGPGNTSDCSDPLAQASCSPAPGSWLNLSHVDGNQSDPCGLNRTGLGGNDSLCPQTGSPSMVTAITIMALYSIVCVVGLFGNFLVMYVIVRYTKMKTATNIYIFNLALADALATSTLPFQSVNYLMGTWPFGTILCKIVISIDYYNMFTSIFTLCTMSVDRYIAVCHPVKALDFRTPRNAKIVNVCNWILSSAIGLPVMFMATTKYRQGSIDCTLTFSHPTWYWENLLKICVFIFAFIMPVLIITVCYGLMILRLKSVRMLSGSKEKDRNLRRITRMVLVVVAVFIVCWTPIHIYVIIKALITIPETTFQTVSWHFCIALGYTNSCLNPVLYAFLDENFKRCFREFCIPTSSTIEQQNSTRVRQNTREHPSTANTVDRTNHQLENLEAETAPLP

[5] = molecular target: Delta-type opioid receptor (Homo sapiens, UniProt P41143); assay: Inhibition of delta opioid receptor mediated GTPgammaS binding to CHO cell membranes; assay type: functional
Chain of Delta-type opioid receptor (Homo sapiens, UniProt P41143) (P41143 whole entry): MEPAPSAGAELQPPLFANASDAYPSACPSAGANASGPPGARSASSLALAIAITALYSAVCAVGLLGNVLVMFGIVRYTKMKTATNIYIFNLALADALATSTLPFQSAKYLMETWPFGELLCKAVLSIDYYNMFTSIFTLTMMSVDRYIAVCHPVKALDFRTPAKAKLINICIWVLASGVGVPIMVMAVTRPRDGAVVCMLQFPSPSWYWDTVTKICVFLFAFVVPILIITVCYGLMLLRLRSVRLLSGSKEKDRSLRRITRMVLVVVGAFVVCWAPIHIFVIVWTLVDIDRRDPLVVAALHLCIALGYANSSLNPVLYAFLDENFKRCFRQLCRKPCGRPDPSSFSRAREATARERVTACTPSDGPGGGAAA
Procedure, shortened: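 Purchased CHO-hδ cell membranes at 10 µg/mL, coupled to SPA beads at 5 mg/mL. Incubated with 0.5 nM [35S]GTPγS and 50 µM GDP in 50 mM HEPES pH 7.6 with 5 mM MgCl2, 100 mM NaCl, 1 mM DTT and 1 mM EDTA. Increasing agonist concentrations stimulated binding. Basal binding measured without agonist; nonspecific binding with 10 µM unlabeled GTPγS.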

Mus musculus [6] = assay: Percent inhibition of mouse abdominal constriction at a dose of 100 ug upon intracerebro ventricular administration; assay type: functional, Abdomen
Procedure, shortened: (§2)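 Male CD1 mice (18–40 g), n = 10 per group, dosed sc (10 mL/kg volume) or icv. Then challenged ip with acetylcholine bromide dissolved in distilled water (5.5 mg/kg as printed), given at 0.20 mL/20 g.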

[7] = molecular target: Kappa-type opioid receptor (Homo sapiens, UniProt P41145); assay: Inhibition of rabbit vas deferens contractions; assay type: functional, Oryctolagus cuniculus; settings: target entry is the homologue from another species
Chain of Kappa-type opioid receptor (Homo sapiens, UniProt P41145) (P41145 whole entry): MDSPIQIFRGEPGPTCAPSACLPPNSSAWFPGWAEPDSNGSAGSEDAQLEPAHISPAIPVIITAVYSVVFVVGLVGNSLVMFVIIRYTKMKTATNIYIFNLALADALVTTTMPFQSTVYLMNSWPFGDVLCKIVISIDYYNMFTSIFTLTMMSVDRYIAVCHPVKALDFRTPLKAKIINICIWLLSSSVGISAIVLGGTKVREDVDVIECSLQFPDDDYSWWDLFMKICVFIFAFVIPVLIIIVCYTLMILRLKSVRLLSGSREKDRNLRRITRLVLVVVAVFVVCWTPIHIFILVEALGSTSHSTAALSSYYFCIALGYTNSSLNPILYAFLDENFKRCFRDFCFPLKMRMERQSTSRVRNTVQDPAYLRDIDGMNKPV
Procedure, shortened: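 κ functional study run on rabbit vas deferens tissue.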

Mus musculus [8] = assay: Percent inhibition of mouse abdominal constriction at a dose of 10 ug upon intracerebro ventricular administration; assay type: functional, Abdomen; procedure, shortened: as §2
Mus musculus [9] = assay: Percent inhibition of mouse abdominal constriction at a dose of 100 mg/kg when administered subcutaneously; assay type: functional; settings: Abdomen, sc, route subcutaneous; procedure, shortened: as §2
[10] = molecular target: Kappa-type opioid receptor (Cavia porcellus, UniProt P41144); assay: Binding affinity for kappa opioid receptor of guinea pig cerebellum; assay type: tissue-based
Chain of Kappa-type opioid receptor (Cavia porcellus, UniProt P41144) (P41144 whole entry): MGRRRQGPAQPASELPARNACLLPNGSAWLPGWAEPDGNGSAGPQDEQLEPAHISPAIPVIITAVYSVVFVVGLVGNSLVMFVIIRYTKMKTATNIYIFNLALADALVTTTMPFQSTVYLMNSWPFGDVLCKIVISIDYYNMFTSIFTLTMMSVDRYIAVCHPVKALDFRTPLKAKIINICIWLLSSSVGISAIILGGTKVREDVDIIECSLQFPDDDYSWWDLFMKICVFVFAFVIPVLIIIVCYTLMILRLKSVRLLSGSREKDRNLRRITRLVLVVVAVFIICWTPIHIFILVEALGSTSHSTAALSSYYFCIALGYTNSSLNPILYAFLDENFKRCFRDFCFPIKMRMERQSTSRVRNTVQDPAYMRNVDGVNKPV

Chain of Opioid receptors; mu & delta (Rattus norvegicus) (P33533 whole entry, looked up): as the sequence (P33533 whole entry) above
Chain of Opioid receptors; mu & delta (Rattus norvegicus) (P33535 whole entry, looked up): as the sequence (P33535 whole entry) above

Structure (SMILES) | Selectivity [1] | pEC50 (Mu-type opioid receptor [2]) | pKi [3] | pKi (Mu-type opioid receptor [4]) | pEC50 [5] | further results
Cc1[nH]c([C@@H]2Cc3ccccc3CN2C(=O)[C@@H](N)Cc2ccc(O)cc2)nc1-c1ccccc1 (stereo in doubt; 4c) [listing 1 of 2 here] | 75 | – | – | – | – | –
Cc1[nH]c([C@@H]2CCCCN2C(=O)[C@@H](N)Cc2ccc(O)cc2)nc1-c1ccccc1 | 0.1 | 6.82 | 7.67 | 8.82 | 6.27 | –
Cc1[nH]c([C@@H]2CCCN2C(=O)[C@@H](N)Cc2ccc(O)cc2)nc1-c1ccccc1 | < 0.02 | 5.89 | < 7.00 | 7.64 | – | –
N[C@@H](Cc1ccc(O)cc1)C(=O)N1Cc2ccccc2C[C@H]1c1nc(-c2ccccc2)c(Br)[nH]1 | – | < 5.00 | 9.96 | 7.94 | 8.72 | –
CN(C)C(=O)C(CCN1CCC(O)(c2ccc(Cl)cc2)CC1)(c1ccccc1)c1ccccc1 [LOPERAMIDE] | – | 7.24 | 7.30 | – | – | –
N[C@@H](Cc1ccc(O)cc1)C(=O)N1Cc2ccccc2C[C@H]1c1nc(Br)c(-c2ccccc2)[nH]1 | 14 | – | – | – | – | –
Cc1[nH]c([C@@H]2Cc3ccccc3CN2C(=O)[C@@H](N)Cc2ccc(O)cc2)nc1-c1ccccc1 (stereo in doubt) [listing 1 of 2 here] | 4 | – | – | – | – | –
N[C@@H](Cc1ccc(O)cc1)C(=O)N1Cc2ccccc2C[C@H]1c1nc2ccccc2[nH]1 (single isomer, unassigned) [listing 1 of 2 here] | > 2 | – | – | – | – | –
CCCc1nc([C@@H]2Cc3ccccc3CN2C(=O)[C@@H](N)Cc2ccc(O)cc2)[nH]c1C (single isomer, unassigned) | – | – | < 7.00 | < 7.00 | – | –
N[C@@H](Cc1ccc(O)cc1)C(=O)N1Cc2ccccc2C[C@H]1c1nc(-c2ccccc2)c[nH]1 | 63 | 5.62 | 9.05 | 7.26 | 7.60 | Inhibition (Mus musculus [6]): 100%; pEC50 [7]: < 7.52; Inhibition (Mus musculus [8]): 40%; inhibition in vivo at 100 mg/kg (Mus musculus [9]): 0%; pKi [10]: 6.91
N[C@@H](Cc1ccc(O)cc1)C(=O)N1Cc2ccccc2C[C@H]1c1nc2ccccc2[nH]1 [listing 1 of 2 here] | > 6 | – | – | – | – | –
N[C@@H](Cc1ccc(O)cc1)C(=O)N1Cc2ccccc2C[C@H]1C(=O)NCCc1ccccc1 (HELM PEPTIDE1{Y.[Tic].[c1ccc(CCN[*:1])cc1]}$$$$V2.0) | 13 | 5.67 | 8.28 | 7.16 | 7.09 | –
CCCc1nc([C@@H]2Cc3ccccc3CN2C(=O)[C@@H](N)Cc2ccc(O)cc2)[nH]c1C | – | – | 7.20 | < 7.00 | 7.07 | –
CCCc1[nH]c([C@@H]2Cc3ccccc3CN2C(=O)[C@@H](N)Cc2ccc(O)cc2)nc1C | > 1 | – | – | – | – | –
N[C@@H](Cc1ccc(O)cc1)C(=O)N1Cc2ccccc2C[C@H]1c1nc2ccccc2[nH]1 [listing 2 of 2 here] | – | < 5.00 | 7.82 | < 7.00 | 7.43 | –
Cc1[nH]c([C@@H]2Cc3ccccc3CN2C(=O)[C@@H](N)Cc2ccc(O)cc2)nc1-c1ccccc1 (stereo in doubt) [listing 2 of 2 here] | – | – | 7.71 | 7.07 | 6.90 | –
CCCc1c[nH]c([C@@H]2Cc3ccccc3N2C(=O)[C@@H](N)CC)n1 | – | – | < 7.00 | < 7.00 | – | –
N[C@@H](Cc1ccc(O)cc1)C(=O)N1Cc2ccccc2C[C@H]1c1nc2ccccc2[nH]1 (single isomer, unassigned) [listing 2 of 2 here] | – | – | 7.30 | < 7.00 | 6.36 | –
Cc1[nH]c([C@@H]2Cc3ccccc3CN2C(=O)[C@@H](N)Cc2ccc(O)cc2)nc1-c1ccccc1 (stereo in doubt; 4c) [listing 2 of 2 here] | – | < 5.00 | 9.52 | 7.68 | 8.85 | –
